pIC50: −log10 of the molar value. Where two headings read alike, the source gives them in different places.
How the values were obtained:
NRK-52E cells [1] = experiment: Cell death assay; type: cell-based, rat; settings: for Protection against cisplatin-induced cell death (LDH release): cisplatin 60 μM, 24 h; for Cytotoxicity of the inhibitor: highest concentration tested
Procedure, shortened: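 NRK-52E rat tubular epithelial cells were grown in DMEM with 5% FBS at 37 °C, 5% CO₂, and used within 1 d after confluence. Cells were seeded at 8000–10,000 per well, grown 24 h, then pre-incubated 2 h with serial dilutions of test compound. Cisplatin 60 μM was added, and LDH release was measured after 24 h with a CytoTox96 kit. Mean ± SD, n = 4.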

RNase A = biological target: T1, RNase A (Bos taurus, UniProt P61823); experiment: Ribonuclease A Detection kit; type: biochemical; settings: 1 μM and 100 μM
T1 sequence (P61823 27-150): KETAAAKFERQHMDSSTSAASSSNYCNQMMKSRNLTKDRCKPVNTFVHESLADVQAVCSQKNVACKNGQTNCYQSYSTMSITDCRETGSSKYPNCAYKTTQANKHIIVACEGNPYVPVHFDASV

micrococcal nuclease = micrococcal nuclease (Staphylococcus aureus, UniProt P00644); experiment: Plasmid incision assay; type: biochemical, bacterial; settings: 10 μM
Procedure, shortened: (§1)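 Plasmid incision: 1 μg pECFP plasmid in 2 mM CaCl₂, 5 mM MgCl₂, 10 mM Tris-HCl pH 7.4, 0.5 mM DTT, test compound in DMSO (1% final), nuclease added, 1 h at 37 °C. The reaction was stopped with SDS/EDTA and run on a 1% agarose TAE gel at 7 V/cm for 35 min. Ethidium bromide-stained supercoiled band was quantified densitometrically.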

Solubility in water = type: physicochemical
DNase II = biological target: T2, DNase II (Sus scrofa, UniProt O62855); experiment: HTS fluorescent probe assay with DNase II; type: biochemical; settings: DNase II 3.32 nM, pH 5.0; compared with DNase I
T2 sequence (O62855 22-364): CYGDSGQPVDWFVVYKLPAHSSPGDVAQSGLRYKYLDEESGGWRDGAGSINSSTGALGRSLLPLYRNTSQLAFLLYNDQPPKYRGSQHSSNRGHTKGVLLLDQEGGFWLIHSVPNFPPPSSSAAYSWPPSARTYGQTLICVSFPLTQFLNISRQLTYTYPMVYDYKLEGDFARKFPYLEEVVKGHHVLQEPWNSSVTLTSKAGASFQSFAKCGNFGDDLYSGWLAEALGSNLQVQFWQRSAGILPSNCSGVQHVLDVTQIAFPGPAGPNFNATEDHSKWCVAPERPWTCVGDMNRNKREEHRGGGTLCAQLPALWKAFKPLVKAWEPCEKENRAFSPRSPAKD

Benzonase = Benzonase (Serratia marcescens, UniProt P13717); experiment: Plasmid incision assay; type: biochemical, bacterial; settings: 10 μM
Procedure, shortened: as §1

protease = experiment: Protease Fluorescent Detection kit; type: biochemical; settings: 1 μM and 100 μM
EndoG [2] = experiment: EndoG protein expression by quantitative immunohistochemistry; type: cell-based, rat; settings: NRK-52E cells, cisplatin 60 μM
Procedure, shortened: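 NRK-52E cells were fixed in 5% formalin and stained with rabbit anti-EndoG (1:200 in 0.5% BSA, 0.05% Tween-20, PBS), then AlexaFluor 647 anti-rabbit IgG (1:400), with DAPI counterstain. The control omitted the primary antibody. Red-channel mean optical density was recorded over 10 independent fields per subset. Mean ± SD, n = 4.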

recombinant murine EndoG = biological target: T3, recombinant murine EndoG (Mus musculus, UniProt O08600); experiment: HTS fluorescent probe assay with EndoG; type: biochemical; settings: EndoG 0.14 μM; compared with DNase I
T3 sequence (O08600 45-294): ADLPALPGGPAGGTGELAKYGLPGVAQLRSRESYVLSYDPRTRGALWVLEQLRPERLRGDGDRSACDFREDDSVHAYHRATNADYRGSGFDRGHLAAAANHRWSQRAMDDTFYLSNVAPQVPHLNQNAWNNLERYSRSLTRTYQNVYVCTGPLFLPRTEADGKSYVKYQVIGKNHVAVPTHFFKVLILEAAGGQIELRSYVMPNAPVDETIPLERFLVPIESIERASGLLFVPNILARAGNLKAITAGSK
Procedure, shortened: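 Fluorescence was read kinetically at 37 °C, and mean velocity (mRFU/min) was taken over 20 min after background subtraction. Activity was expressed as a percentage of the DMSO control.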

SOD = SOD Determination kit; type: biochemical; settings: 1 μM and 100 μM
[3] = biological target: T4, recombinant human DNase I (Homo sapiens, UniProt P24855); experiment: High-throughput DNase I screening assay; type: biochemical; settings: for Type of inhibition according to Lineweaver–Burk plots: DNase I
T4 sequence (P24855 23-282): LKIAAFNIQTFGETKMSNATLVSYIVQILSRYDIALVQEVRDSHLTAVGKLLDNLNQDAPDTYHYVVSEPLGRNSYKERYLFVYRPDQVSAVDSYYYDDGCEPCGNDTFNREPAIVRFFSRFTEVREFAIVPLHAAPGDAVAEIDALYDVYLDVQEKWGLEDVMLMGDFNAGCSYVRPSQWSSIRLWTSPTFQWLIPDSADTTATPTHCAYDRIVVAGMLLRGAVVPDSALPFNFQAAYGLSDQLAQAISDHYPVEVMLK

NRK-52E cells [4] = experiment: TUNEL assay of cisplatin-induced DNA fragmentation; type: cell-based, rat; settings: inhibitor 100 μM, 24 h cisplatin 60 μM
Procedure, shortened: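 Cells were exposed to cisplatin for 24 h in the presence of test compound at 100 μM, fixed in 5% formalin, TUNEL-stained with an in situ cell death detection kit, and counterstained with DAPI. Green-channel mean optical density for TUNEL-positive DNA damage was recorded over 10 independent fields per subset. Mean ± SD, n = 4.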

LDH = settings: 1 μM and 100 μM
EndoG [5] = experiment: EndoG mRNA expression by real-time RT-PCR; type: cell-based, rat; settings: NRK-52E cells, cisplatin
[6] = read-out: IC50 against DNase I, DNase I 1.72 nM, 37 °C, HTS assay

Benzonase, sequence (P13717 22-266): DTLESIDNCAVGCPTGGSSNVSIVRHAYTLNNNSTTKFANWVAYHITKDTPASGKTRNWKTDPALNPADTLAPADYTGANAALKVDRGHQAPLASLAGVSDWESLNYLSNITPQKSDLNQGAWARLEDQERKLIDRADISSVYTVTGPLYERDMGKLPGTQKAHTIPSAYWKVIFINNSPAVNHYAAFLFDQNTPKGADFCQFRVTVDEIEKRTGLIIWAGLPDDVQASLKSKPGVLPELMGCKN

pIC50 [3] | Molecule | Protection against cisplatin-induced cell death (LDH release) (NRK-52E cells [1]) | Cytotoxicity of the inhibitor (NRK-52E cells [1]) | Inhibition of RNase A (RNase A) | Inhibition of micrococcal nuclease (PIA) (micrococcal nuclease) | Solubility in water (Solubility in water) | Suppression of DNase II activity (DNase II) | Inhibition of Benzonase (PIA) (Benzonase) | Inhibition of protease (protease) | EndoG protein expression (EndoG [2]) | Suppression of EndoG activity (recombinant murine EndoG) | Inhibition of SOD (SOD) | Type of inhibition according to Lineweaver–Burk plots [3] | pIC50 [3, 6] | Inhibition of cisplatin-induced DNA fragmentation (TUNEL) (NRK-52E cells [4]) | Inhibition of LDH (LDH) | EndoG mRNA expression (EndoG [5])
 | 1,3-phenylene-bis-aminoguanidine hydrochloride [IG-17] | some protection against cisplatin-induced cell death | significant cytotoxicity | no inhibition activity was observed | absence of inhibition | unlimited solubility in water | suppress the activity | absence of inhibition | no inhibition activity was observed | lower than the control level | suppress the activity | no inhibition activity was observed | competitive inhibitors | 5.05 | marked inhibition | no inhibition activity was observed | 
 | 1,4-phenylene-bis-aminoguanidine hydrochloride [JR-132] | some protection against cisplatin-induced cell death | significant cytotoxicity | no inhibition activity was observed | absence of inhibition | unlimited solubility in water | suppress the activity | absence of inhibition | no inhibition activity was observed | significantly decreased | suppress the activity | no inhibition activity was observed | competitive inhibitors | 5.56 | marked inhibition | no inhibition activity was observed | significantly decreased
3.72 | O=C(O)CN(CCN(CC(=O)O)CC(=O)O)CC(=O)O [EDTA, ethylenediaminetetraacetic acid, reference compound] |  |  |  |  |  |  |  |  |  |  |  |  |  |  |  | 
 | [Cl-].[Cl-].[Zn+2] [ZnCl2, reference compound] |  |  |  |  |  |  |  |  |  |  |  |  | 4.74 |  |  | 
